The results in this text go back to ChEMBL document CHEMBL4665866, “Generation, optimization and characterization of novel anti-prion compounds” (Bioorg Med Chem, 2020).

Test system in the first experiment: not listed separately
The experiment is described as follows: Anti-prion activity against 22L prion protein in mouse N2a cells by Western blotting analysis. The class given is cell-based. For orientation: A western blot detects proteins with antibodies after separation by electrophoresis.
As to `OC1(C#Cc2ccccc2)CCCCC1NCc1ccccc1` (racemic), the midpoint of inhibition, the IC50, lay at 8.25 µM.

A further experiment concerns N2a. The experiment is described as follows: Anti-prion activity against Scrapie prion protein in mouse N2a-FK cells assessed as residual activity at 10 uM after 48 hrs by immunoblotting analysis relative to control. The class given is cell-based. In short, it runs like this:
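FK-1-infected N2a cells were seeded overnight at 37 °C, then exposed to 10 µM compound for 48 h. Lysates were treated with 20 μg/mL proteinase K at 37 °C for 30 min, then 15% SDS-PAGE and western blot for PrP^Sc. PrP^Sc ratio is % of solvent-treated control (100%), Tukey-Kramer comparison, mean ± SD.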
For the compound `N[C@H]1CCCC[C@@]1(O)CCc1ccccc1` (racemic), the Activity was determined as 88%.
`OC(C#Cc1ccccc1)CNCc1ccccc1` (centres undefined): the Activity is 120%.
Same read-out and setting: to `COC(=O)c1cccc(C#C[C@]2(O)CCCC[C@@H]2NCc2ccccc2)c1` (racemic) belongs 83.7%; to `CCOC(=O)CN(Cc1ccccc1)[C@H]1CCCC[C@@]1(O)C#Cc1ccccc1` (racemic), 76.1%.
Same read-out and setting: under `O[C@@]1(C#Cc2ccccc2)CCCC[C@@H]1NCC1CCCCC1` (racemic) stands 32.7%; under `C(#C[C@@]12CCCC[C@@H]1N2Cc1ccccc1)c1ccccc1` (mixture of isomers), 96.7%; under `COC(=O)c1ccccc1C#C[C@]1(O)CCCC[C@@H]1NCc1ccccc1` (racemic), 103%.
Same read-out and setting: under `OC1(CN[C@H]2CCCC[C@@]2(O)C#Cc2ccccc2)CCCCC1` (racemic) stands 77.5%; under `O[C@@]1(C#Cc2ccccc2)CCCC[C@@H]1NCc1ccco1` (racemic), 103%.
Regarding `O[C@@]1(C#Cc2cccc(F)c2)CCCC[C@@H]1NCc1ccccc1` (racemic), the Activity stood at 74.5%.
Still for that read-out and setting: under `OC1(C#Cc2ccccc2)CCCCC1NCc1ccccc1` (racemic) stands 85.8%.
On the same count and under the same terms, under `O=S(=O)(N[C@H]1CCCC[C@@]1(O)CCc1ccccc1)c1ccccc1` (racemic) stands 112%; under `COc1ccc(C#C[C@]2(O)CCCC[C@@H]2NCc2ccccc2)cc1` (racemic), 75.7%; under `O[C@@]1(C#Cc2ccc(F)cc2)CCCC[C@@H]1NCC1CCCCC1` (racemic), 35.5%.
Still for that read-out and setting: under `O[C@@]1(C#Cc2ccccc2)CCCC[C@@H]1NCC1CCCC1` (racemic) stands 54.8%; under `O[C@@]1(C#Cc2ccccc2F)CCCC[C@@H]1NCc1ccccc1` (racemic), 80.7%.
In the case of `O[C@@]1(C#Cc2ccc(F)cc2)CCCC[C@@H]1NCc1ccccc1` (racemic), the Activity came out at 95.1%.
The same measure, in the same setting: to `O[C@@]1(C#Cc2ccccc2)CCCC[C@@H]1NCc1ccccc1F` (mixture of isomers) belongs 68.6%.
Still for that read-out and setting: under `O[C@@]1(C#Cc2ccccc2)CCCC[C@@H]1NCc1ccccn1` (racemic) stands 116%.
As to `O[C@@]1(C#Cc2ccccc2)CCCCC[C@@H]1NCc1ccccc1` (racemic), the Activity was 75.7%.
The same measure, in the same setting: to `Cc1ccc(CN[C@H]2CCCC[C@@]2(O)C#Cc2ccccc2)cc1` (racemic) belongs 75.5%; to `O[C@@]1(C#Cc2ccccc2)CCCC[C@@H]1NCc1ccccc1`, 100%.
On the same count and under the same terms, under `O[C@@]1(C#Cc2ccc(Cl)cc2)CCCC[C@@H]1NCc1ccccc1` (racemic) stands 77.5%.
On the same count and under the same terms, to `O[C@@]1(C#Cc2ccccc2)CCCC[C@@H]1N1CC[C@@H]2CCCC[C@H]2C1` (racemic) belongs 66.7%.
As for `O=C(N[C@H]1CCCC[C@@]1(O)CCc1ccccc1)c1ccccc1` (racemic), the Activity stood at 126%.
The same measure, in the same setting: under `O=C1O[C@@]2(C#Cc3ccccc3)CCCC[C@@H]2N1Cc1ccccc1` stands 68.4%; under `O[C@@]1(C#Cc2ccccc2)CCOC[C@@H]1NCc1ccccc1` (racemic), 85.2%.
Still for that read-out and setting: to `Cc1cccc(C#C[C@]2(O)CCCC[C@@H]2NCc2ccccc2)c1` belongs 93.7%; to `COC(=O)c1ccc(C#C[C@]2(O)CCCC[C@@H]2NCc2ccccc2)cc1` (racemic), 84.8%.
`O[C@@]1(/C=C/c2ccccc2)CCCC[C@@H]1NCc1ccccc1`: the Activity is 81.6%.
On the same count and under the same terms, under `COc1ccc(CN[C@H]2CCCC[C@@]2(O)C#Cc2ccccc2)cc1` (racemic) stands 83.3%; under `O[C@@]1(C#Cc2ccccc2)CCCC[C@@H]1NCc1cccnc1` (racemic), 63.4%; under `Cc1ccc(C#C[C@]2(O)CCCC[C@@H]2NCC2CCCCC2)cc1` (racemic), 75.2%.
Same read-out and setting: under `O[C@@]1(C#Cc2ccccc2)CCCC[C@@H]1N1CCc2ccccc2C1` (racemic) stands 86%; under `O[C@@]1(C#Cc2ccccc2)CCCC[C@@H]1NCc1cccc(F)c1` (racemic), 61.2%; under `Cc1cccc(CN[C@H]2CCCC[C@@]2(O)C#Cc2ccccc2)c1`, 84.8%.
Turning to `O[C@@]1(C#Cc2ccccc2)CCCC[C@@H]1NCc1ccc(F)cc1` (racemic), the Activity turned out to be 58.8%.
On the same count and under the same terms, to `O[C@@]1(C#Cc2ccccc2)CCCC[C@@H]1NCc1ccccc1Cl` (racemic) belongs 96.1%; to `CC(C)(C)OC(=O)N1CC[C@@](O)(C#Cc2ccccc2)[C@@H](NCc2ccccc2)C1` (racemic), 108%; to `O[C@@]1(C#Cc2ccccc2)CCCC[C@@H]1NCc1ccncc1` (racemic), 102%.

Test system in the next experiment: not listed separately
The experiment is described as follows: Anti-prion activity against RML prion protein in mouse N2a cells by Western blotting analysis. The class given is cell-based.
In the case of `OC1(C#Cc2ccccc2)CCCCC1NCc1ccccc1` (racemic), the IC50 (commonly the midpoint of a concentration-inhibition curve) came out at 3.21 µM.

Test system in a further experiment: not listed separately
The experiment is described as follows: Anti-prion activity against Scrapie prion protein in mouse N2a-FK cells after 48 hrs by immunoblotting analysis. The class given is cell-based. A digest of the protocol:
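N2a cells persistently infected with FK-1 prion strain, seeded overnight at 37 °C, then exposed to compound at 1, 5 and 10 µM for 48 h. Lysates digested with 20 μg/mL proteinase K at 37 °C for 30 min, run on 15% SDS-PAGE, and western blotted. PrP^Sc band intensity was plotted against concentration and fitted to a Boltzmann sigmoid for IC50. Mean ± SD from at least three experiments.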
For `O[C@@]1(C#Cc2ccccc2)CCCC[C@@H]1NCC1CCCCC1` (racemic), the IC50 stood at 4.7 µM.
Still for that read-out and setting: under `O[C@@]1(C#Cc2ccc(F)cc2)CCCC[C@@H]1NCC1CCCCC1` (racemic) stands 5.6 µM.
